Experimental data from paper PMC2659781 (Drug metabolism and disposition: the biological fate of …, 2008).
Converted amounts (≈) assume the structure as drawn. “Also recorded” adds a separate entry of the source.

Tests used:
[1] = test system: brain cortical 20-HETE tissue concentrations; experiment: Brain cortical 20-HETE tissue concentration after iv HET0016; format: in vivo, rat
[2] = 1 hour after intraperitoneal 10 mg/kg dose in lecithin; ref Poloyac et al., 2006; cited from earlier work
[3] = Aqueous solubility of HET0016 in ddH2O and 15% HPβCD; format: physicochemical
[4] = test system: 20-HETE formation in brain cortical microsomes; experiment: Ex vivo 20-HETE formation in brain cortical microsomes from treated rats; design: species or system rat; conditions: 1 mg/kg iv, one hour after dosing, incubated in the absence of inhibitor
Procedure, shortened: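 Rats got 1 mg/kg test compound iv or vehicle (n = 6 per group); cortex was taken 1 h post-dose. Microsomes were made by differential centrifugation in pH 7.4 tris/KCl/DTT/EDTA/20% glycerol buffer with PMSF and BHT. 325μg protein was incubated without added inhibitor in 0.12 M potassium phosphate/5mM MgCl2 with 100μM arachidonic acid. NADPH 1mM was added at start and at 30 min; 37°C, 60 min. 20-HETE d6 internal standard, diethyl ether extraction, MS.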

[5] = ref Nakamura et al., 2003, cited from earlier work
[6] = test system: 20-HETE formation in rat brain cortical microsomes; experiment: Inhibition of 20-HETE formation in rat brain cortical microsomes; format: biochemical; conditions: for 20-HETE formation rate, % of control incubation: HET0016 48.5 nM, 100 μM arachidonic acid

Structure (SMILES): CCCCc1ccc(N=CNO)c(C)c1 [HET0016, N-Hydroxy-N′-(4-n-butyl-2-methylphenyl)formamidine]
- time 20-HETE tissue concentrations remained significantly reduced ([1]; 1 mg/kg iv): 60 min
- time of return of 20-HETE to control levels ([1]; 1 mg/kg iv): ≤ 24 h
- time to reduction of brain 20-HETE after administration ([1]; 1 mg/kg iv): ≤ 5 min
- 20-HETE concentration recovery (of control) ([1]; 1 mg/kg iv, 180 minutes): 70%
- 20-HETE concentrations in brain tissue of treated animals (chromatograms) ([1]; data not shown): near or below the limits of detection
- rat brain 20-HETE concentration after dosing ([1]; single iv dose 1 mg/kg, HPβCD formulation, from 289 pmol/g): 91 pmol/g
- brain concentration as % of plasma concentration [2]: less than 10%
- solubility at 48 h ([3]; 15% HPβCD): 453 ± 63.3 µg/mL (≈ 2190 µM)
- solubility at 48 h ([3]; distilled, deionized water): 34.2 ± 31.2 µg/mL (≈ 166 µM)
- ex vivo 20-HETE formation in microsomes of treated animals [4]: persistent inhibition
- stability ([5]; acidic pH): instability
- aqueous solubility ([5]; neutral pH): poor aqueous solubility
- reduction in 20-HETE formation rate ([6]; HET0016 30 nM): ~ 70%
- 20-HETE formation rate, % of control incubation ([6]; with 10 minute pre-incubation): 4.92 ± 0.19%
- 20-HETE formation rate, % of control incubation ([6]; without pre-incubation): 4.89 ± 0.46%
- concentrations of HET0016 required for 20-HETE inhibition in the rat brain ([6]; in vitro): 30 to 90 nM
- need for metabolic activation to inhibit 20-HETE formation ([6]; pre-incubation versus no pre-incubation): does not require metabolic activation
- mechanism of inhibition of 20-HETE formation ([6]; rat brain cortical microsomes, 24 nM HET0016, arachidonic acid up to 120 μM): non-competitive inhibitor; also recorded: non-competitive inhibition
